SENP1 FRET inh: human SENP1 catalytic domain inhibitors, primary screen, biochemical, FRET, uHTS | Sentrin-specific protease 1 (Homo sapiens), Q9P0U3 | recombinant SENP1 catalytic domain, CyPet-SUMO1-YPet FRET cleavage | inhibition, % at 10 µM | actives 0.21% (n = 360,000);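 active = inhibition at least 30% at 10 µM, raw YFP signal under a set limit, fluorescence ratio 0.5 to 1.5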;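 note: 0% = enzyme with DMSO and 100% = no enzyme wells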
Target sequence (Q9P0U3 419-644 limits assumed): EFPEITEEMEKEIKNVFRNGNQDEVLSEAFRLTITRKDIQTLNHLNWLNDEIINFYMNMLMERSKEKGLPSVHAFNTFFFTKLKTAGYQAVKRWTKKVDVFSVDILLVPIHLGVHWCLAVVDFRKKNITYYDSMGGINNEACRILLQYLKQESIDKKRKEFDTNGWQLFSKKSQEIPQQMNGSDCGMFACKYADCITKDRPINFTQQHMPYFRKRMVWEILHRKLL
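Assay system: hSENP1 catalytic domain, recombinant. Amount: SENP1 enzyme, 20 pM final. Schedule: 50 min reaction, RT, dark. Technique: FRET, CFP and YFP emission. Control set: no-enzyme wells low, DMSO-plus-enzyme wells high control.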
SENP8 block-1: SENP8 protease inhibitors, primary screen, biochemical, luminescence; Sentrin-specific protease 8 (Homo sapiens), Q96LD8; actives 1.2% (n = 330,000); purified SENP8, Z-RLRGG-aminoluciferin cleavage; inhibition, % at 10 µM; in the data active = inhibition above about 50%
SENP6 block: SENP6 protease inhibitors, primary screen, biochemical, luminescence, uHTS; inhibition, % at 10 µM; AID 2599, 2010; Recombinant SENP6 catalytic domain, aminoluciferin luminescence; Sentrin-specific protease 6 (Homo sapiens), Q9GZR1; actives 1.8% (n = 330,000);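 active = inhibition above about 50% at the single tested dose, limit read from the data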;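 note: plate controls were DMSO wells with enzyme for no effect and DMSO wells lacking enzyme for full effect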
Target sequence (Q9GZR1 628-1112 limits assumed): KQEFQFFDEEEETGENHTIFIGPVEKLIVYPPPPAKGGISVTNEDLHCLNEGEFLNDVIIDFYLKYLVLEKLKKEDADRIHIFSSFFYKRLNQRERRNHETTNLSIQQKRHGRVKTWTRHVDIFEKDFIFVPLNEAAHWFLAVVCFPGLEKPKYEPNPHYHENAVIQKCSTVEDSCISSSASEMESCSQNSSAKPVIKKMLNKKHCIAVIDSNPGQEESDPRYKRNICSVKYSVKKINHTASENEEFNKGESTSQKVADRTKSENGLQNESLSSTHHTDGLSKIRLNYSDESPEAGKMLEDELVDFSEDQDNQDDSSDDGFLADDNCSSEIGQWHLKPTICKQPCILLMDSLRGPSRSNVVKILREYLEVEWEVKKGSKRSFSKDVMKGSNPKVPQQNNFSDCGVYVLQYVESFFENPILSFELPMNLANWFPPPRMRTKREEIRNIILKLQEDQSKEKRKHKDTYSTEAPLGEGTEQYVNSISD
SENP7 block: SENP7 protease inhibitors, primary screen, biochemical, luminescence, uHTS; Sentrin-specific protease 7 (Homo sapiens), Q9BQF6; recombinant SENP7, Z-RLRGG-aminoluciferin luminescence, 40 min; inhibition, % at 5 µM; actives 1.5% (n = 330,000); AID 434973, 2010;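 active = inhibition above about 50% at the single test dose, limit read from the data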;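 note: plate controls were DMSO with enzyme for no effect and no enzyme buffer wells for full effect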
SENP8 block-2: human SENP8 protease inhibitors, primary screen, biochemical, fluorescence, Nedd8 protein substrate, uHTS; inhibition, % at 20 µM; Sentrin-specific protease 8 (Homo sapiens), Q96LD8; AID 602440, 2012; actives 0.64% (n = 360,000); recombinant SENP8; in the data active = inhibition mostly above about 40%, no sharp cut-off; inactive = mostly below about 27%
UCH37 DUB inh: inhibitors of human UCH37 deubiquitinase, primary screen, biochemical, Ub-AMC cleavage, fluorescence | purified proteasome/UCH37 | inhibition, % (test concentration not listed) | actives 0.33% (n = 330,000) | AID 588478, 2011;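 active = mean inhibition over replicate wells above about 20%, limit read from the data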;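 note: 0% = compound-free wells with enzyme and 100% = wells lacking proteasome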
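Assay system: Proteasome-bound UCH37. Buffer or medium: pH 7.4 Tris-HCl (50 mM) with ovalbumin, ATP-MgCl2, DTT. Incubation: 30 min preincubation with enzyme, 25 min cleavage at room temperature. Measured by: fluorescence, ex 355 nm, em 460 nm. Read-out basis: percent inhibition. Control set: wells without proteasome as full block, compound-free enzyme plus substrate as uninhibited.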
SENP8 conf: SENP8 protease inhibitors, retest, confirmation, biochemical, luminescence, single concentration. shares compounds with SENP7 block. Recombinant SENP8, Z-RLRGG-aminoluciferin luminescence, 60 min. inhibition, % at 12.5 µM. actives 40% (n = 6,200). AID 488912, 2010;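 active = mean inhibition across replicates above about 50%, limit read from the data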
SENP6 confirm: SENP6 protease inhibitors, confirmation, biochemical, luminescence, single concentration | shares compounds with SENP7 block | recombinant SENP6, Z-RLRGG-aminoluciferin luminescence | inhibition, % at 12.5 µM | actives 58% (n = 6,200) | AID 488915, 2010
SENP7 conf: SENP7 protease inhibitors, retest, confirmation, biochemical, luminescence, single concentration | AID 488917, 2010 | actives 69% (n = 6,200) | inhibition, % at 12.5 µM | shares compounds with SENP7 block | recombinant SENP7, Z-RLRGG-aminoluciferin luminescence, 40 min
Casp3 SENP sel: caspase-3 protease inhibitors, confirmation, selectivity assay for SENP inhibitor project, biochemical, single concentration. AID 488918, 2010. actives 60% (n = 6,200). shares compounds with SENP7 block. inhibition, % at 12.5 µM. purified caspase-3, Z-DEVD-aminoluciferin luminescence, 60 min;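 active = mean inhibition above about 50%, limit read from the data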;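 note: plate controls were enzyme with DMSO for no effect and wells without caspase-3 for full effect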
Luc interf: luminescence interference (SENP counter-screen). shares compounds with SENP7 block. actives 39% (n = 6,200). inhibition, % at 12.5 µM. Pre-incubated SENP8/Z-RLRGG-aminoluciferin, luciferase luminescence interference;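 active = mean inhibition above about 50% when retested at one dose, limit read from the data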;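 note: plate controls were DMSO wells with completed reaction for no effect and substrate without enzyme for full effect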
Active calls of the source: *; i = inactive; . = no result shown. Only some compounds are listed: those with a hit (about 2.6% of all), similar ones and a draw of the others.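 Rule for the calls, unless noted: active = mean inhibition above about 50% in the one-dose retest (limit read from the data); inactive = the rest.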

SMILES	SENP1 FRET inh	SENP8 block-1	SENP6 block	SENP7 block	SENP8 block-2	UCH37 DUB inh	SENP8 conf	SENP6 confirm	SENP7 conf	Casp3 SENP sel	Luc interf
N#CC(=NNc1ccc(S(=O)(=O)N2CCc3ccccc32)cc1)C(N)=S	.	.	.	.	.	8.1	.	.	.	.	.
O=S1(=O)CC/C(=N/Nc2ccc(C(F)(F)F)cn2)c2cc(F)ccc21	2.1	-2.9	-2.1	5.7	24.2	.	.	.	.	.	.
C(=N\Nc1nc2ccccc2s1)/c1ccco1	-8.9	82.9*	92.9*	89.9*	-8.9	.	81.9*	81.6*	96.8*	82.6*	71.9*
Nc1ccc(-c2nc3ccc(N)cc3s2)cc1	-79.3	85.8*	95.1*	95.1*	-431.9	i	91.6*	92.4*	99.1*	93.2*	90.5*
CCOC(=O)Cn1c(=O)c(-c2ccccc2N)nc2ccccc21	-4.6	8.4	-0.9	-1.1	-5.9	2.0	.	.	.	.	.
Cc1cccc(NC(=S)Nc2cccc3ccccc23)c1	-17.8	89.0*	91.2*	46.4	-401.4	-3.6	-5.6	-3.0	-7.7	6.0	6.8
CCc1ccc(NC(=O)Nc2ccon2)cc1	-0.4	18.7	23.3	52.3*	20.9	0.3	41.5	34.9	69.5*	51.6*	43.9
Cc1csc(C(C#N)C(=O)c2cc3ccccc3o2)n1 (centres undefined)	0.1	53.9*	59.2*	13.7	13.6	14.1	31.3	73.3*	86.1*	78.7*	46.0
CN(C)S(=O)(=O)c1cccc(NC(=S)Nc2cccc3cnccc23)c1	-18.1	.	.	.	-229.1	-0.9	.	.	.	.	.
O=C(CCCN1C(=O)/C(=C/c2ccc3c(c2)OCO3)SC1=S)Nc1ccc(C(=O)O)cc1	8.3	85.8*	92.6*	78.1*	29.3	9.4	-13.4	3.4	13.6	16.4	16.3
O=[N+]([O-])c1ccccc1C=NN1CCN(Cc2ccccc2)CC1	.	.	.	.	.	-0.6	.	.	.	.	.
Cc1ccc(C=NNc2nnc(Cc3ccccc3)c(=O)[nH]2)o1	.	.	.	.	.	3.0	.	.	.	.	.
O=C(NN=Cc1ccc(OC(=O)c2cccs2)cc1)c1cccc(F)c1	.	.	.	.	.	0.2	.	.	.	.	.
CCc1cccc(NC(=S)Nc2cccc3ccccc23)c1	-12.3	42.7	77.6*	26.7	-392.1	2.2	12.0	8.1	0.9	-2.1	-3.0
c1ccc2sc(-c3ccncc3)nc2c1	1.0	36.0	67.8*	66.8*	-13.6	-1.0	28.3	54.9*	83.0*	79.5*	34.8
COc1ccc(NC(=O)c2sc(SC)nc2N)cc1	0.0	22.6	35.4	51.5*	13.9	10.3	45.2	40.4	74.4*	63.7*	52.0*
O=[N+]([O-])c1cccc(NN=Nc2ccccc2)c1	3.2	70.0*	63.8*	69.0*	25.4	2.8	71.1*	68.7*	88.5*	35.5	67.2*
C/C(=N\NC(=O)c1ccc(Br)cc1)c1ccccc1	-0.1	37.7	70.2*	36.2	19.6	.	24.1	55.3*	35.8	48.2	20.9
COc1ccc(N2CC(C(=O)NN=Cc3ccc(C)cc3)CC2=O)cc1 (centres undefined)	.	.	.	.	.	2.2	.	.	.	.	.
O=C(c1cccs1)N1CCc2ccccc21	-1.2	40.2	59.9*	61.3*	8.0	5.1	35.2	38.2	80.4*	75.6*	59.1*
O=[N+]([O-])c1ccc(C2CCCCC2=NO)c([N+](=O)[O-])c1 (centres undefined)	.	.	.	.	.	1.5	.	.	.	.	.
O=c1c2c3c(sc2nc2n1CCCCC2)CCCC3	-1.5	21.4	61.5*	32.8	4.5	3.6	22.0	44.6	57.2*	56.3*	15.9
O=C(Nc1cc(C(=O)Nc2ccccc2C(=O)O)cc(C(=O)Nc2ccccc2C(=O)O)c1)c1ccccc1	-3.6	9.7	15.7	-1.0	-1.7	.	.	.	.	.	.
COc1ccc(-c2cc(C(=O)N3CCOCC3)no2)cc1	2.0	41.7	50.9*	54.6*	9.0	1.2	54.4*	51.8*	83.2*	79.3*	53.3*
O=C1c2ccccc2C(=O)c2[nH]cnc21	-4.9	.	.	.	23.4	.	.	.	.	.	.
SMILES	SENP1 FRET inh	SENP8 block-1	SENP6 block	SENP7 block	SENP8 block-2	UCH37 DUB inh	SENP8 conf	SENP6 confirm	SENP7 conf	Casp3 SENP sel	Luc interf
COc1ccc2oc(=O)c(C(=O)Nc3ccccc3O)cc2c1	3.4	74.9*	77.4*	94.5*	31.9	4.0	61.4*	77.9*	93.9*	74.5*	21.0
O=C(Nc1cc(Cl)cc(Cl)c1)c1cccc(OC(F)F)c1	-0.1	-0.6	53.8*	13.6	24.1	-0.2	41.5	32.7	68.8*	7.9	9.6
CCOc1ccc(/C=C/C(=O)Oc2ccccc2)cc1	1.6	11.8	11.7	58.6*	-2.1	1.8	15.6	15.3	33.5	32.8	11.7
Oc1ccc(-c2csc(Nc3ccccn3)n2)cc1	1.7	81.6*	84.9*	62.2*	2.0	-0.5	91.2*	87.2*	94.9*	54.3*	87.8*
CC(C)(C)c1nnc2sc(SCCN3C(=O)c4ccccc4C3=O)nn2c1=O	0.1	1.2	-8.8	5.7	20.3	6.3	.	.	.	.	.
c1ccc2sc(-c3ccc4c(c3)OCO4)nc2c1	-1.1	95.8*	97.2*	100.0*	-278.4	-104.3	97.7*	100.0*	102.8*	98.4*	95.1*
O=C(COc1ccccc1)NCC(=O)NN=Cc1ccccc1	.	.	.	.	.	6.1	.	.	.	.	.
N#Cc1cc(C(=O)c2cc(Cl)ccc2O)cn(CC2CCCO2)c1=O (centres undefined)	-7.1	-10.7	-6.3	-4.9	-3.8	4.0	.	.	.	.	.
CC(=NNC(=O)c1cccc([N+](=O)[O-])c1)c1cccs1	.	.	.	.	.	3.7	.	.	.	.	.
